This is an account of results in ChEMBL document CHEMBL6078712, “Triterpenoid phthalimides as selective anti-cancer agents targeting mitochondrial apoptosis” (Eur J Med Chem, 2025).

A short description of series [1]: Cytotoxicity against human BJ cells assessed as inhibition of cell growth incubated for 72 hrs by MTS assay. Type of series: toxicity, cell-based. The method, boiled down:
(§1)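 MTS assay on eight human cancer lines and two non-tumour fibroblast lines. IC50 is the concentration that inhibits cell growth by 50 %. SD typically up to 15 % of the mean.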
(In general: Tetrazolium dyes change colour on reduction, which living cells bring about.)

For a further series, the system named is CEM-DNR. Nature of the series: Cytotoxicity against human CEM-DNR cells assessed as inhibition of cell growth incubated for 72 hrs by MTS assay. The format is functional, cell-based. The method, boiled down:
as §1

In the next series the test system is HCT-116. Nature of the series: Cytotoxicity against human HCT-116 cells assessed as inhibition of cell growth incubated for 72 hrs by MTS assay. Particulars: HCT-116, 72 h. Type of series: functional, cell-based. Summed up:
as §1

A short description of series [2]: Cytotoxicity against human K562-Tax cells assessed as inhibition of cell growth incubated for 72 hrs by MTS assay. The format is functional, cell-based. Summed up: as §1
In the next series the test system is K562. As to the kind of experiment: Cytotoxicity against human K562 cells assessed as inhibition of cell growth incubated for 72 hrs by MTS assay. Type of series: functional, cell-based. Particulars: K562, 72 h. Summed up:
as §1

In another series the test system is A549. As to the kind of experiment: Cytotoxicity against human A549 cells assessed as inhibition of cell growth incubated for 72 hrs by MTS assay. The format is functional, cell-based. Particulars: A549, 72 h. Summed up:
as §1

Series [3] can be described thus: Cytotoxicity against human MRC5 cells assessed as inhibition of cell growth incubated for 72 hrs by MTS assay. Type of series: toxicity, cell-based. Summed up:
as §1

A further series deals with HCT 116 TP53(-/-). Nature of the series: Cytotoxicity against human HCT116-p53-null cells assessed as inhibition of cell growth incubated for 72 hrs by MTS assay. The format is functional, cell-based. Summed up: as §1
Another series has as its system U2OS. As to the kind of experiment: Cytotoxicity against human U2OS cells assessed as inhibition of cell growth incubated for 72 hrs by MTS assay. The format is functional, cell-based. Summed up: as §1
The next series deals with CCRF-CEM. Nature of the series: Cytotoxicity against human CCRF-CEM cells assessed as inhibition of cell growth incubated for 72 hrs by MTS assay. Type of series: functional, cell-based. Summed up:
as §1

On to `CC1(C)[C@@H](O)CC[C@]2(C)[C@H]3CC[C@@H]4[C@H]5[C@H](c6ccc7c(c6)C(=O)N(c6ccc(C#N)cc6)C7=O)CC[C@]5(C(=O)O)CC[C@@]4(C)[C@]3(C)CC[C@@H]12`, for which the IC50 at 72 h in series [1] and in series [3] was > 50 µM each time. Besides, the 50% inhibitory concentration (IC50) with CEM-DNR is 27.3 µM; in the series with HCT-116, > 50 µM; in series [2], 12.7 µM; in the series on K562, > 50 µM; in the series with A549 it was > 50 µM; with HCT 116 TP53(-/-), > 50 µM. The results for the concentration for half-maximal inhibition (IC50) in the series on U2OS and in the series with CCRF-CEM were > 50 µM and 19.8 µM, respectively.

Consider `COc1ccc(N2C(=O)c3ccc([C@@H]4CC[C@]5(COC(C)=O)CC[C@]6(C)[C@H](CC[C@@H]7[C@@]8(C)CC[C@H](OC(C)=O)C(C)(C)[C@@H]8CC[C@]76C)[C@@H]45)cc3C2=O)cc1`, for which the 50% inhibitory concentration (IC50) at 72 h in series [1] and in [3] was > 50 µM throughout. In addition, the half-maximal inhibitory concentration (IC50) (with CEM-DNR; in the series on HCT-116; in [2]; with K562; in the series on A549; with HCT 116 TP53(-/-)) was > 50 µM each time. The concentration for half-maximal inhibition (IC50) with U2OS and with CCRF-CEM was > 50 µM each time.

With `CC(=O)OC[C@]12CC[C@@H](c3cc4c(c(-c5ccccc5)c3)C(=O)NC4=O)[C@@H]1[C@H]1CC[C@@H]3[C@@]4(C)CC[C@H](OC(C)=O)C(C)(C)[C@@H]4CC[C@@]3(C)[C@]1(C)CC2`, the half-maximal inhibitory concentration (IC50) at 72 h in series [1] and in series [3] was > 50 µM in each case. The IC50 (in the series with CEM-DNR; with HCT-116; in series [2]; with K562; in the series with A549; in the series with HCT 116 TP53(-/-)) was > 50 µM throughout. The IC50 in the series with U2OS and with CCRF-CEM was > 50 µM in each case.

As to `CC1(C)[C@@H](O)CC[C@]2(C)[C@H]3CC[C@@H]4[C@H]5[C@H](c6cc7c(c(-c8ccccc8)c6)C(=O)N(c6ccc(C#N)cc6)C7=O)CC[C@]5(C(=O)O)CC[C@@]4(C)[C@]3(C)CC[C@@H]12`, the IC50 at 72 h in [1] and in series [3] was > 50 µM in each case. The 50% inhibitory concentration (IC50) (in the series with CEM-DNR; in the series with HCT-116; in [2]; in the series on K562; in the series with A549; in the series on HCT 116 TP53(-/-)) was > 50 µM throughout. The values for the IC50 with U2OS and with CCRF-CEM were > 50 µM and 14.2 µM, respectively.

As for `CC1(C)[C@@H](O)CC[C@]2(C)[C@H]3CC[C@@H]4[C@H]5[C@H](c6ccc7c(c6)C(=O)N(c6ccccc6)C7=O)CC[C@]5(C(=O)O)CC[C@@]4(C)[C@]3(C)CC[C@@H]12`, the IC50 at 72 h in series [1] is > 50 µM; in [3], 31 µM. Moreover, the IC50 in the series with CEM-DNR was 19.9 µM; in the series with HCT-116, 31.1 µM; in series [2], 14.3 µM; with K562, > 50 µM; with A549, 34.2 µM; in the series with HCT 116 TP53(-/-), 37.8 µM. The IC50 in the series with U2OS turned out to be 24.9 µM; in the series with CCRF-CEM, 7.93 µM.

On to `CC1(C)[C@@H](O)CC[C@]2(C)[C@H]3CC[C@@H]4[C@H]5[C@H](c6ccc7c(c6)C(=O)NC7=O)CC[C@]5(C(=O)O)CC[C@@]4(C)[C@]3(C)CC[C@@H]12`, for which the half-inhibitory concentration (IC50) at 72 h in [1] and in series [3] was > 50 µM in each case. Besides, the IC50 in the series on CEM-DNR amounted to 20.7 µM; in the series with HCT-116, 31.1 µM; in series [2], 17.3 µM; in the series with K562, 35.3 µM; in the series with A549, 26.6 µM; in the series on HCT 116 TP53(-/-), 34.9 µM. The IC50 in the series with U2OS was 38.5 µM; with CCRF-CEM, 26.3 µM.

With `COC(=O)c1cc([C@@H]2CC[C@]3(CO)CC[C@]4(C)[C@H](CC[C@@H]5[C@@]6(C)CC[C@H](O)C(C)(C)[C@@H]6CC[C@]54C)[C@@H]23)cc(-c2ccccc2)c1C(=O)OC`, the IC50 at 72 h in [1] and in [3] was > 50 µM each time. Also, the IC50 (in the series on CEM-DNR; in the series with HCT-116; in series [2]; in the series on K562; in the series on A549; in the series with HCT 116 TP53(-/-)) was > 50 µM in each case. Besides, the half-inhibitory concentration (IC50) in the series with U2OS and in the series with CCRF-CEM was > 50 µM each time.

On to `CC1(C)[C@@H](O)CC[C@]2(C)[C@H]3CC[C@@H]4[C@H]5[C@H](c6cc(C#N)c(C#N)c(-c7ccccc7)c6)CC[C@]5(C(=O)O)CC[C@@]4(C)[C@]3(C)CC[C@@H]12`, for which the IC50 at 72 h is 36.2 µM in [1] and 25.7 µM in series [3]. Moreover, the IC50 in the series on CEM-DNR is 13.7 µM; in the series on HCT-116, 26 µM; in [2], 7 µM; in the series on K562, 27.8 µM; with A549, 20.7 µM; in the series with HCT 116 TP53(-/-) it was 31.6 µM. Also, the IC50 with U2OS stood at 19.2 µM; with CCRF-CEM, 5.99 µM.

`CC(=O)O[C@H]1CC[C@]2(C)[C@H]3CC[C@@H]4[C@H]5[C@H](c6cc7c(c(-c8ccccc8)c6)C(=O)NC7=O)CC[C@]5(CO)CC[C@@]4(C)[C@]3(C)CC[C@H]2C1(C)C`: the 50% inhibitory concentration (IC50) at 72 h in series [1] and in [3] was > 50 µM in each case. The IC50 (in the series with CEM-DNR; with HCT-116; in [2]; in the series with K562; in the series on A549; with HCT 116 TP53(-/-)) was > 50 µM throughout. The concentration for half-maximal inhibition (IC50) in the series with U2OS and with CCRF-CEM was > 50 µM throughout.

In the case of `COC(=O)c1ccc([C@@H]2CC[C@]3(CO)CC[C@]4(C)[C@H](CC[C@@H]5[C@@]6(C)CC[C@H](O)C(C)(C)[C@@H]6CC[C@]54C)[C@@H]23)cc1C(=O)OC`, the 50% inhibitory concentration (IC50) at 72 h in series [1] and in [3] was > 50 µM each time. Moreover, the IC50 in the series with CEM-DNR is 19.7 µM; with HCT-116 it was > 50 µM; in [2] it was 10.3 µM; in the series on K562, > 50 µM; with A549, > 50 µM; in the series with HCT 116 TP53(-/-), > 50 µM. Moreover, the IC50 in the series on U2OS and in the series on CCRF-CEM was > 50 µM each time.

For the compound `CC1(C)[C@@H](O)CC[C@]2(C)[C@H]3CC[C@@H]4[C@H]5[C@H](c6ccc(C(=O)O)c(C(=O)O)c6)CC[C@]5(C(=O)O)CC[C@@]4(C)[C@]3(C)CC[C@@H]12`, the concentration for half-maximal inhibition (IC50) at 72 h in series [1] and in series [3] was > 50 µM in each case. In addition, the IC50 (with CEM-DNR; in the series on HCT-116; in series [2]; in the series with K562; in the series on A549; with HCT 116 TP53(-/-)) was > 50 µM in each case. The half-maximal inhibitory concentration (IC50) with U2OS and in the series with CCRF-CEM was > 50 µM throughout.

For the compound `CC1(C)[C@@H](O)CC[C@]2(C)[C@H]3CC[C@@H]4[C@H]5[C@H](c6cc7c(c(-c8ccccc8)c6)C(=O)NC7=O)CC[C@]5(C(=O)O)CC[C@@]4(C)[C@]3(C)CC[C@@H]12`, the IC50 at 72 h amounted to 34.5 µM in series [1] and 32.4 µM in series [3]. For the same compound, the IC50 with CEM-DNR was 9.65 µM; with HCT-116, 7.22 µM; in series [2], 10.4 µM; in the series with K562 it was 7.58 µM; with A549, 6.39 µM; with HCT 116 TP53(-/-) it was 7.43 µM. The IC50 turned out to be 9.82 µM with U2OS and 7.18 µM with CCRF-CEM.

As for `COC(=O)c1cc([C@@H]2CC[C@]3(C(=O)O)CC[C@]4(C)[C@H](CC[C@@H]5[C@@]6(C)CC[C@H](O)C(C)(C)[C@@H]6CC[C@]54C)[C@@H]23)cc(-c2ccccc2)c1C(=O)OC`, the IC50 at 72 h is 36.3 µM in [1] and 30.2 µM in series [3]. Further, the concentration for half-maximal inhibition (IC50) in the series with CEM-DNR is 4.85 µM; in the series with HCT-116, 5.46 µM; in series [2], 4.36 µM; with K562 it was 6.12 µM; with A549, 4.44 µM; in the series on HCT 116 TP53(-/-), 6.17 µM. Moreover, the figures for the half-inhibitory concentration (IC50) with U2OS and in the series with CCRF-CEM were 9.94 µM and 6.3 µM, respectively.

Regarding `Cc1cc([C@@H]2CC[C@]3(C(=O)O)CC[C@]4(C)[C@H](CC[C@@H]5[C@@]6(C)CC[C@H](O)C(C)(C)[C@@H]6CC[C@]54C)[C@@H]23)cc2c1C(=O)NC2=O`, the IC50 at 72 h is > 50 µM in series [1] and 34.3 µM in [3]. Besides, the IC50 in the series with CEM-DNR is 8.76 µM; with HCT-116, 25.9 µM; in series [2] it was 7.2 µM; with K562 it was > 50 µM; in the series on A549, > 50 µM; in the series with HCT 116 TP53(-/-) it was 27.2 µM. For the same compound, the 50% inhibitory concentration (IC50) in the series with U2OS was 24.8 µM; with CCRF-CEM, 7.97 µM.

As to `CC1(C)[C@@H](O)CC[C@]2(C)[C@H]3CC[C@@H]4[C@H]5[C@H](c6ccc(C#N)c(C#N)c6)CC[C@]5(C(=O)O)CC[C@@]4(C)[C@]3(C)CC[C@@H]12`, the results for the half-inhibitory concentration (IC50) at 72 h in series [1] and in [3] were 35.5 µM and 25.3 µM, respectively. Also, the IC50 in the series on CEM-DNR was 5.23 µM; in the series with HCT-116, 23.7 µM; in series [2], 5.08 µM; in the series with K562, 30 µM; in the series with A549, 19.9 µM; with HCT 116 TP53(-/-), 31.8 µM. Further, the concentration for half-maximal inhibition (IC50) was found to be 20 µM in the series on U2OS and 5.9 µM in the series on CCRF-CEM.

What is called IC50 is the point on the concentration scale where inhibition reaches its midpoint.
